Compounds with a hit are over-represented: about 2.9% of the library has one in this group of screens.
Dynein cargo inh – dynein cargo transport inhibition | z-score, hits read low | 3617.4 mouse cells, GR-EGFP nuclear translocation imaging; test concentration mostly 20 µM; stimulated with dexamethasone, 1 µM; hits give low values | 0.47% of 220,000 active;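 active = plate z-score of nuclear minus cytoplasmic receptor signal below a set negative limit, without overly bright fluorescence or cell loss, cut at about -3.5 in these data, passing the limit was not always enough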;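 also: z-score of nuclear minus cytoplasmic ring GR-EGFP intensity difference per well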
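Also added – dexamethasone, 1.0 µM final · Buffer or medium – tet-free, stripped-serum medium · Schedule – induction 48 h, compound 1 h, agonist 30 min · Detection – formaldehyde fixation, Hoechst nuclear stain, 10x automated fluorescence imaging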
MEKK2mut PB1 HTS – signal of MEK5 binding to mutant human MEKK2 PB1 domain; bead flow cytometry, Alexa488-MEK5 binding to MEKK2 mutant; percent response, % at 10 µM; 0.35% of 290,000 active; AID 1530; in the data active = percent response above about 24%, passing the limit was not always enough
ATG4B inhibitor – ATG4B (human) cysteine protease inhibition | 0.51% of 340,000 active | inhibition, % at 8.33 µM | ATG4B cleavage of LC3-PLA2, NBD-HPC fluorescence, 1 h | AID 504462 | Q9Y4P1; in the data active = inhibition above about 40%
B2AR ag – agonists of human beta-2 adrenergic receptor inducing internalization. 0.43% of 340,000 active. Am2.2-beta2AR cells, FAP receptor internalization, flow cytometry. response, % (no concentration beside the values);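 active = response above a set limit, near 3 SD of response in nonfluorescent compounds, cut at about 42% in these data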
MEKK2wt PB1 HTS – raises or lowers MEK5 binding to wildtype human MEKK2 PB1 domain | Q9Y2U5 | bead flow cytometry, Alexa488-MEK5 binding to MEKK2 WT; actives lie on both sides | binding response (% of control), % at 10 µM | 1.1% of 290,000 active | AID 1531; in the data active = binding response below about 67% or above about 130%
MEKK3 PB1 HTS – raises or lowers MEK5 binding to the human MEKK3 PB1 domain. bead-based flow cytometry, Alexa488-MEK5 binding to MEKK3; actives lie on both sides; 0 = blocked by unlabeled MEK5, 100 = vehicle. binding response (% of control), % at 10 µM. 1.4% of 290,000 active;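 active = binding response more than 3 SD above or below the average of its plate-row segment, actives on both sides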;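 also: Alexa488 bead fluorescence after subtracting the streptavidin-only scavenger bead signal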
Target sequence (Q99759 whole entry, looked up, the tested form may be a part): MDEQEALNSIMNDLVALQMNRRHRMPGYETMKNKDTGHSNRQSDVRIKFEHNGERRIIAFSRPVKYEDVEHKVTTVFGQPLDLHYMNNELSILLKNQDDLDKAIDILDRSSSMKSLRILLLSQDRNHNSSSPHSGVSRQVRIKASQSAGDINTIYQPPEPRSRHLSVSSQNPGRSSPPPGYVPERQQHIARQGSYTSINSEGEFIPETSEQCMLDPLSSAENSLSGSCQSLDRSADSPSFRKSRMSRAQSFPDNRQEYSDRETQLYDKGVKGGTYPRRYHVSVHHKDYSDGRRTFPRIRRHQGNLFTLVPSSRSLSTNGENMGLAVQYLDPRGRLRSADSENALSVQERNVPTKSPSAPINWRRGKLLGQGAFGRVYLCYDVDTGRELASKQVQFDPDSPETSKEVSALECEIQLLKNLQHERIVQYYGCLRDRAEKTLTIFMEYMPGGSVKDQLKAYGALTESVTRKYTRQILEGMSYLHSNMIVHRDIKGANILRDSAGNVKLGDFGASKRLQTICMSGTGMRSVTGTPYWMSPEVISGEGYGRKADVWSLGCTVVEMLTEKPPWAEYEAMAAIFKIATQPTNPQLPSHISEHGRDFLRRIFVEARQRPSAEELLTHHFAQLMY
* hit, by the source's call; . = not tested or not shown; [ ] = remark or other dose.

SMILES	Dynein cargo inh	MEKK2mut PB1 HTS	ATG4B inhibitor	B2AR ag	MEKK2wt PB1 HTS	MEKK3 PB1 HTS
O=C(COc1ccc2cc(Br)ccc2c1Br)N1CCOCC1	.	1.0	-3.2	-0.6	103.0	98.0
COc1ccc(NC2=C(NCCO)C(=O)c3ccccc3C2=O)cc1	1.14	2.0	-5.8	66.3*	107.0	110.0
CCc1ccc(NC(=O)c2nc(S(=O)(=O)Cc3ccccc3)ncc2Cl)cc1	.	-1.0	.	52.2*	92.0	98.0
Cn1c(CO)nc2c3ccccc3ccc21	.	.	-5.3	-3.3	.	.
CCn1c(C)c(C)c2cc(C(=O)NCCCN3CCCC3)ccc21	.	14.0	-1.6	0.8	144.0*	104.0
COc1ccccc1NC(=O)c1cc2c(CO)cnc(C)c2oc1=Nc1cccc(C(N)=O)c1	.	0.0	-7.3	57.9*	100.0	97.0
CCS(=O)(=O)Nc1ccc(C2=NN(S(=O)(=O)CC)C(c3cccs3)C2)cc1 (stereo unspecified)	.	-32.0	-7.8	14.4	.	7.0*[inhibitor]
O=C(OCc1nc2ccsc2c(=O)[nH]1)c1ccccc1	.	.	-5.3	1.6	.	.
O=C(Nc1ccccc1C(=O)O)c1cccc(NC(=O)c2ccccc2Br)c1	.	8.0	0.1	-1.9	107.0	104.0
COC(=O)[C@@H]1C[C@]2(OC(=O)c3ccccc3)C=CC(=O)C[C@@H]2N1C(=O)OCc1ccccc1	-6.49*	2.0	-11.6	9.6	100.0	107.0
COc1ccc(NC(=O)CSCC(=O)N2CCN(c3cccc(C(F)(F)F)c3)CC2)cc1	.	.	-14.5	-2.1	.	.
N#C/C(=C/c1ccc(N2CCOCC2)o1)c1ccc(Br)cc1	-8.57	5.0	7.2	-332.2	94.0	102.0
COc1cc(/C=C2\CCC/C(=C\c3ccc(O)c(OC)c3)C2=O)ccc1O	.	3.0	36.4	43.1*	105.0	104.0
COc1cccc(/C=C2/CCC(CN(C)C)C2=O)c1 (stereo unspecified)	.	.	-8.5	26.3	.	.
Clc1ccc(-c2nnnn2-c2ccc(Cl)c(Cl)c2)cc1Cl	0.136	12.0	-2.7	-2.5	104.0	100.0
O=S(=O)(/C(=C/c1ccc(C(F)(F)F)cc1)c1nc2ccccc2[nH]1)c1ccccc1	-2.62	-1.0	8.1	22.0	100.0	97.0
O=[N+]([O-])c1ccc(N/N=C\c2ccccc2OCc2ccccc2)cc1	-0.0389	9.0	1.6	-0.1	9.0*	96.0
COCCNc1nnc(SCC(=O)Nc2nnc(-c3ccccc3)o2)s1	.	.	-8.5	2.1	.	.
O=C1NC(=S)S/C1=C\c1ccc(SCc2ccco2)o1	0.942	2.0	67.0*	0.6	102.0	101.0
CCOc1ccc(NC(=O)CCNS(=O)(=O)c2ccc3c(c2)CC(C)N3C(C)=O)cc1 (stereo unspecified)	.	1.0	-10.6	-1.6	97.0	99.0
Cc1cccc2sc(NNC(=O)c3ccc(S(=O)(=O)N4CC(C)CC(C)C4)cc3)nc12 (stereo unspecified)	0.179	1.0	-5.3	48.1*	99.0	102.0
O=C1Nc2ccc(Br)cc2C12NNc1ccccc1O2 (stereo unspecified)	0.354	-5.0	3.6	-400.4	-4.0*	93.0
O=C(/C=C/c1cccc(Cl)c1)c1ccc([N+](=O)[O-])o1	.	.	5.1	65.8*	.	.
O=C1CSC(=S)N1/N=C/c1cc(Br)c(O)c(Br)c1	.	-7.0	61.1*	-56.9	88.0	92.0
CCOc1ccc(NC(=O)C2CCCN2S(=O)(=O)c2ccc3c(c2)C(C)(C)C(=O)N3C)cc1 (stereo unspecified)	.	2.0	-4.7	-3.5	105.0	100.0
SMILES	Dynein cargo inh	MEKK2mut PB1 HTS	ATG4B inhibitor	B2AR ag	MEKK2wt PB1 HTS	MEKK3 PB1 HTS
CCN(CC(=O)Nc1ccccc1SC)Cc1nc2ccccc2c(=O)[nH]1	-1.1	-22.0	-1.3	-18.7	84.0	89.0
COC1=C(N)C(=O)c2nc(-c3nc(C(=O)O)c(C)c(-c4ccc(OC)c(OC)c4O)c3N)ccc2C1=O	-2.83	2.0	68.8*	.	95.0	99.0
Cc1ccccc1OCC(=O)OCC(=O)c1c[nH]c2ccccc12	.	.	-0.3	-3.0	.	.
Cn1c(N)c(S(=O)(=O)N2CCN(c3ccccc3Cl)CC2)c(=O)n(C)c1=O	.	3.0	0.8	3.4	102.0	101.0
COc1ccccc1NC(=O)CNC(=O)Cn1cnc2sc(C)c(C)c2c1=O	.	0.0	-2.4	-4.8	103.0	100.0
COc1ccc(C(=O)N2CCN=C2SC)cc1	-0.166	10.0	-2.5	-3.0	100.0	99.0
Cc1c(OCC(=O)NCC(O)c2ccccc2)ccc2c3c(c(=O)oc12)CCCC3 (stereo unspecified)	.	11.0	3.6	-9.6	101.0	103.0
CC(C)Cn1c(C(C)C)nc([N+](=O)[O-])c1S(=O)(=O)c1ccc(F)cc1	-3.72*	5.0	6.5	5.0	104.0	104.0
COc1ccc(OC)c(-c2cc(C(=O)Nc3ccccc3C(N)=O)c3ccccc3n2)c1	.	.	-13.5	3.0	.	.
COC(=O)Cn1cc(/C=N/NC(=O)COc2cccc3cccnc23)c2ccccc21	-0.101	2.0	-19.5	47.6*	91.0	94.0
Cc1c(/C=N/NC(=O)c2cccnc2)c2ccccc2n1Cc1ccccc1	-1.22	110.0*	-8.6	5.3	62.0*[inhibitor]	105.0
CCN1C(=O)N[C@@H](c2cccs2)C(C(C)=O)=C1C	-1.08	1.0	7.6	1.4	95.0	97.0
O=C1/C(=C\c2ccc(Cl)c(Cl)c2)CN(C(=O)CCN2CCOCC2)C/C1=C/c1ccc(Cl)c(Cl)c1	.	.	2.8	51.8*	.	.
CCOC(=O)c1ccc(NC(=S)NCc2ccccc2)cc1	.	0.0	32.7	-2.5	104.0	103.0
Cc1ccccc1N(CC(=O)NC1CCCCC1)C(=O)CCCC(=O)Nc1ccccn1	.	-4.0	-13.7	-0.6	96.0	97.0
CC(C)OCCCNc1nc(-c2ccccc2)nc2ccccc12	.	4.0	2.5	-0.1	107.0	104.0
CCS(=O)(=O)Nc1cccc(C2=NN(S(C)(=O)=O)C(c3cccs3)C2)c1 (stereo unspecified)	.	.	-3.1	9.9	.	12.0*[inhibitor]
COc1ccc(S(=O)(=O)NCCc2nnc3ccc(SCc4cccnc4)nn23)cc1	1.46	4.0	-4.6	-14.6	100.0	103.0
CC1(c2ccc(OC(F)F)cc2)NC(=O)N(CC(=O)Nc2ccc(OC(F)F)cc2)C1=O (stereo unspecified)	.	-2.0	-9.8	3.0	102.0	102.0
COc1ccccc1CNC(=O)CCC(=O)N1CC(C)Sc2ccccc21 (stereo unspecified)	.	0.0	3.7	-14.3	96.0	98.0
CC(C)(C)Nc1nc(Cl)nc(N(C#N)CN2C(=O)c3ccccc3S2(=O)=O)n1	-1.58	-7.0	-0.1	45.3*	91.0	94.0
COc1cc(C(=O)Nc2ccc3c(c2)CCN3C(C)=O)cc(OC)c1OC	-0.25	21.0	-6.3	-5.8	173.0*	101.0

Assay outcomes from PubChem BioAssay.
